Screening results (PubChem)
STAT3 activator: IL-6 driven STAT3 reporter potentiators, primary screen, U3A cells, luciferase, luminescence, MLSCN library; activation (% of control), % at 5.6 µM; 190,000 compounds, 0.91% hits; AID 871, 2007; IL-6 STAT3-luciferase reporter; 100% = signal with IL-6 EC80 alone;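 active means activation above the screen-wide mean of compound activation plus 3 SD, cut at about 130% in these data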
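Test system: STAT3-luciferase reporter U3A cells; Detection: reporter luminescence signal; Times: 1 h compound pre-exposure, 6 h IL-6 stimulation, 37 °C; Benchmarks: IL-6-only high control; Also added: IL-6 stimulus at 33 ng/mL final.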
NF-kB expr up: activators of NF-kB expression in neurons, primary screen, cell-based, HTS | human neuronal cells, NF-kB reporter expression; stronger effect = higher value | fold change at 12.5 µM | 190,000 compounds, 1.6% hits | AID 1239, 2008; in the data active means fold change above about 3.3
APP 5'UTR act: activators of APP 5'UTR luciferase reporter, primary screen, SH-SY5Y cells | SH-SY5Y APP 5'UTR luciferase reporter, luminescence; zero percent = DMSO vehicle wells | activation, % at 2 µM | 190,000 compounds, 1% hits | AID 1276, 2008;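 active means activation above a set limit, based on mean plus 3 SD of controls, cut at about 140% in these data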
STAT1 activator: STAT1 signaling activators, primary screen, cell-based, HTS, luciferase reporter; NIH 3T3 STAT1-luciferase reporter, IFN-gamma, luminescence; 100% = IFN-gamma alone, no compound; activation (% of control), % at 5.5 µM; 200,000 compounds, 2.6% hits; AID 932, 2007;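 active means activation above the screen-wide mean activation plus 3 SD, cut at about 130% in these data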
STAT1 inh: STAT1 signaling inhibitors, primary screen, cell-based, HTS, luciferase reporter; inhibition, % at 5.5 µM; 200,000 compounds, 0.35% hits; NIH 3T3 STAT1-luciferase reporter, IFN-gamma, luminescence;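 active means inhibition above a set limit, the mean inhibition across all tested compounds plus 3 SD, cut at about 34% in these data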
STAT3 inh: IL-6 driven STAT3 reporter inhibitors, primary screen, U3A cells, luciferase, luminescence, MLSCN library; inhibition, % at 5.5 µM; 190,000 compounds, 0.89% hits; AID 862, 2007; IL-6 STAT3-luciferase reporter; host cell line lacks STAT1;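 active means inhibition above the mean inhibition across all screened compounds plus 3 SD, cut at about 44% in these data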
Numbers stand for hits; . = inactive; / = not tested or not shown. Compounds with a hit are over-represented: about 4.9% of the library has one in this group of screens.

SMILES | STAT3 activator | NF-kB expr up | APP 5'UTR act | STAT1 activator | STAT1 inh | STAT3 inh
Nn1c(-c2cccs2)nc2sc3c(c2c1=O)CCCC3 | . | 3.9 | 156 | 142 | . | .
CCCCOc1ccc2c(c1)C(=O)c1cc(O)ccc1-2 | . | / | . | 149 | . | .
COc1ccc(C2C(C(C)=O)=C(O)C(=O)N2c2ccc(Br)cn2)cc1 (configuration not stated) | 134 | . | . | . | . | .
CCOc1ccccc1NC(=S)Nc1ncccc1C | . | . | . | . | . | .
Cc1c(C(=O)NCC2CCCO2)oc2ccc(S(=O)(=O)N3CCCC3)cc12 (configuration not stated) | . | . | . | . | . | .
Cc1ccc(OCC(=O)NNC(=O)c2cccnc2)cc1C | . | . | . | . | . | .
O=C(Nc1nncs1)C1COc2ccccc2O1 (configuration not stated) | . | . | . | . | . | .
CCN(CC)S(=O)(=O)c1cc(C(=O)NC2CCCCC2)ccc1C | . | . | . | 129 | . | .
Cc1cc(C)nc(SC2=CS(=O)(=O)c3ccccc32)n1 | . | . | . | . | . | .
Cc1nc(NC(=O)c2oc3ccccc3c2C)sc1C(=O)N(C)C | . | . | . | 139 | . | .
COCCNC(=O)c1cc2sc3ccccc3c2s1 | . | . | . | 136.8 | . | .
Clc1nnc(NN=C2CCCC2)c2ccccc12 | . | . | . | . | . | .
O=C(NCCc1ccccc1)c1nc2c(nnn2Cc2ccccc2Cl)c(=O)[nH]1 | 133 | . | . | . | . | .
Cc1ccc(-c2nn(-c3ccccc3)cc2/C=N/NC(=O)c2ccncc2)o1 | . | . | 158 | . | . | .
O=C1c2ccccc2C(=O)N1CN(C(=O)c1ccccc1)c1ccc(O)cc1 | . | . | . | . | . | .
COc1ccc(C2C3=C(CC(C)(C)CC3=O)Oc3ncn(CCCn4ccnc4)c(=N)c32)cc1 (configuration not stated) | . | . | . | . | . | .
Cc1ccc(S(=O)(=O)N2CCN(C(=O)c3cc4c(C)nn(-c5ccccc5)c4s3)CC2)cc1 | . | . | / | . | . | .
CCC(=O)c1c(OCc2ccccc2)ccc2c(C)cc(=O)oc12 | . | 3.37 | . | . | . | .
COc1ccc2cc(C#N)c(SCC(=O)N3CCCC3)nc2c1 | . | . | . | . | . | .
CCOC(=O)c1[nH]c2ccc(OC)cc2c1NC(C)=O | . | . | . | . | . | .
CC(C)(C)C1CCc2c(C(=O)NNC(=O)CCC(=O)O)csc2C1 (configuration not stated) | . | . | . | . | . | .
CCN(CC)S(=O)(=O)c1cc(C(=O)Nc2ccc(Cl)cn2)ccc1C | . | . | 183 | 135 | . | .
S=c1[nH]c2ccccc2o1 | 133 | . | . | . | . | .
Clc1cccc(CSc2ccc(-c3ccco3)nn2)c1 | . | . | . | . | . | .
COc1ccccc1OCCCC(=O)Nc1nccs1 | . | . | . | 134 | . | .
SMILES | STAT3 activator | NF-kB expr up | APP 5'UTR act | STAT1 activator | STAT1 inh | STAT3 inh
CCC(=O)Nc1nc2ccc(S(C)(=O)=O)cc2s1 | . | . | . | 131.3 | . | .
O=c1c(Cl)c(N2CCOCC2)cnn1-c1nc2ccccc2[nH]1 | . | . | . | 136 | . | .
Cc1ccc(/C=C/C(=O)c2c(C)nc3ccccn23)cc1 | . | 3.6 | 196 | 147 | . | .
FC(F)(F)c1cnc(-c2cnc(-c3ccncc3)nc2)c(Cl)c1 | . | . | . | 140 | . | .
CCOc1ccc(/C=C/C(=O)CCC(=O)O)cc1 | . | / | . | . | . | .
CN=C1S/C(=C\c2ccc(N3CCOCC3)cc2C)C(=O)N1C | . | . | . | . | . | .
Fc1ccccc1/C=N/Nc1ncnc2nc[nH]c12 | . | . | . | 137 | . | .
Cc1ccc(-n2nc(C)c3c2OC(N)=C(C#N)C3c2ccc(C)o2)cc1 (configuration not stated) | . | . | . | . | . | .
C(=N\Nc1nc2ccccc2[nH]1)/c1ccccc1 | . | . | . | . | . | .
CN(/N=C/c1ccc(Br)o1)C1=NS(=O)(=O)c2ccccc21 | . | . | . | . | . | .
